# Screening data from PubChem BioAssay.
# sdo1 growth = growth rescue of sdo1-depleted yeast, primary screen, S. cerevisiae, bone marrow failure model; 140,000 tested, 0.21% active; z-score at 10 µM; S. cerevisiae sdo1-depleted JHY4D growth rescue, OD600 30 h; stronger effect = higher value; pdr5 snq2 efflux-pump mutant strain; AID 817, 2007;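 active = z-score above 3 at both the 24 hr and the 30 hr optical density reads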;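 note: z-score against mean and SD of all compound wells on the same plate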
# RAM network inh = inhibitors of the yeast RAM network, primary screen, dse1pr::URA3 reporter, 5-FOA selection. S. cerevisiae dse1pr::URA3 reporter, 5-FOA growth OD615, 2 d; analog-sensitive cbk1-as2 kinase mutant strain. inhibition, % at 50 µM. 190,000 tested, 1.8% active;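 active = inhibition above a set limit, 3 SD over mean compound inhibition, cut at about 8.4% in these data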;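 note: 0% = DMSO-only wells with no growth and 100% = 10 µM 1-NA-PP1 full growth; inhibition rescues growth on 5-FOA so higher OD means more RAM inhibition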
# Yeast lifespan up = compounds extending yeast replicative lifespan, primary screen, S. cerevisiae, OD615. inhibition of the nicotinamide effect, % at 10 µM. AID 775, 2007. 130,000 tested, 0.68% active. S. cerevisiae growth with nicotinamide; deaD strain in restrictive glucose medium;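 active = inhibition above a set limit, placed 3 SD over the median of all compounds, cut at about 26% in these data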;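 note: 0% = nicotinamide-treated wells and 100% = cells grown without nicotinamide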
#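 System: DeaD-strain S. cerevisiae / Buffer or medium: CSMM-D, restrictive glucose (dextrose) synthetic minimal medium / Probe or stimulus: nicotinamide, 1.5 mM, co-present with compound / Compound: one concentration, 10 µM, DMSO 0.25% / Incubation: 48 h compound exposure at 30 °C, humidified / Technique: optical density (absorbance) at 615 nm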
# BB579 growth dn = growth inhibitors of yeast BB579 in restrictive medium, primary screen, yeast lifespan-shortening project, S. cerevisiae; OD615, 48 h; inhibition, % at 10 µM; 140,000 tested, 0.51% active; AID 804, 2007;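 active = inhibition above a set limit, 3 SD over the mean compound inhibition, cut at about 44% in these data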
#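 System: Saccharomyces cerevisiae DeaD strain BB579, replicative lifespan model yeast. Buffer or medium: restrictive glucose-based CSMM-D medium. Doses: one dose, 10 µM compound with 0.25% DMSO. Timing: 4 h preincubation and 48 h exposure at 30 °C. Detection: turbidity as optical density at 615 nm. Benchmarks: amphotericin B 10 µg/mL, positive.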
# RAM 5-FOA = 5-FOA growth of efflux-deficient control yeast, dose response, counter-screen for RAM network inhibitor project, S. cerevisiae, OD615 | 1,200 tested, under 10 active | shares compounds with RAM network inh | S. cerevisiae efflux-deficient reporter strain, 5-FOA growth OD615, 2 days | max inhibition, %; call rule not given here;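 note: plate controls were vehicle for no effect and reference inhibitor for full effect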
# * hit, by the source's call; . = no result shown. Sampled rows, rich in hits. Any-hit rate of the full collection: about 2.7%.
SMILES,sdo1 growth,RAM network inh,Yeast lifespan up,BB579 growth dn,RAM 5-FOA
Cc1ccc2nc(CSc3nnc(Nc4ccccc4F)s3)cc(=O)n2c1,-0.16,4.5,2.2,-24.8,.
CC(C)C(NC(=O)c1ccccc1)C(=O)OCc1cc([N+](=O)[O-])cc2c1OCOC2 (stereo not drawn),0.37,1.4,-7.1,-14.1,.
O=C(NCc1ccccc1)C1=C[C@@H](C2CC2)C[C@@H](OCc2ccc(CO)cc2)O1,.,0.1,.,.,.
Cc1ccc(S(=O)(=O)N(CCC(=O)Nc2ccc(OC(F)(F)F)cc2)c2ccccc2)cc1,-1.01,16.0*,-1.9,13.9,2.1
CS(=O)(=O)c1nc(-c2ccc(F)cc2)cc(C(F)(F)F)n1,.,-0.2,.,.,.
Cc1cc2cc3c(cc2nc1SCC(=O)O)OCCO3,-0.45,4.4,-20.7,-15.6,.
CN(Cc1ccccc1)C(=O)c1[nH]cnc1C(=O)N[C@@H](Cc1ccccc1)C(=O)OCc1ccccc1,.,11.9*,.,.,3.4
CC(C)Cn1c(N)c(-c2nc(C(C)C)c(C(=O)c3ccccc3F)s2)c(=O)n(C)c1=O,.,11.7*,.,.,2.3
O=[N+]([O-])c1ccccc1N/N=C\c1ccccc1Cl,0.32,1.5,-2.4,-45.7,.
COc1ccccc1C(=O)NNC(=O)c1ccc(NC(=O)C(C)C)cc1,.,-0.8,.,.,.
CCOC(=O)/C(=N\Nc1ccccc1Cl)N1CCN(c2ccccc2OC)CC1,.,7.3,.,.,.
CN=Cc1nc(-c2ccccc2)oc1O,1.25,0.0,.,-4.3,.
CC(=O)c1ccc(N(C(=O)CS(=O)CC(=O)Nc2ccc(F)cc2)C(C(=O)NC2CCCCC2)c2cccs2)cc1 (stereo not drawn),-0.6,17.9*,16.9,-35.2,2.4
CC(CCn1cccn1)NC(=O)CCc1nnc(C2CCCCC2)o1 (stereo not drawn),.,-0.1,.,.,.
Cc1ccc(C(C)C)c(OCC(=O)OCc2c(C)noc2C)c1,-0.63,22.8*,-3.2,-13.6,1.2
COc1ccc(/C=C/C(=O)c2c(O)c(OC)c3occc3c2OC)cc1,.,12.2*,.,.,3.5
NC1=NC(=Nc2ccc(Cl)cc2)c2ccccc21,-0.35,1.1,-3.0,5.4,.
COc1cccc(/C=C2\SC(=S)N(C(Cc3ccccc3)C(=O)O)C2=O)c1 (stereo not drawn),.,12.2*,.,.,0.6
CCNS(=O)(=O)c1ccc(NS(=O)(=O)c2cc(C)ccc2C)cc1,0.67,0.2,-2.3,-26.3,.
Cc1cnn(-c2nc(-c3ccccc3)cc(-c3ccccc3)n2)c1,.,14.1*,.,.,1.0
COc1ccc(NC2=C(Cl)C(=O)N(CCc3ccccc3)C2=O)c(OC)c1,-1.11,16.2*,21.0,-38.9,5.6
CC(C)NC(=O)CSc1nc(N)c(NC(=O)c2ccco2)c(=O)[nH]1,.,1.4,.,.,.
COc1cccc(OCCNc2cc(N3CCOCC3)ccc2[N+](=O)[O-])c1,-0.72,11.7*,-0.2,-42.0,1.1
Cc1ccc(OCCn2cc(/C=C(\C#N)C(=O)NCC3CCCO3)c3ccccc32)cc1C (stereo not drawn),0.66,11.8*,-0.6,-20.8,6.3
COc1cccc(C2CC(c3cccs3)=NN2S(C)(=O)=O)c1 (stereo not drawn),.,1.4,.,.,.
SMILES,sdo1 growth,RAM network inh,Yeast lifespan up,BB579 growth dn,RAM 5-FOA
Cc1cc(OC(C)C(N)=O)nc(-c2ccccc2)n1 (stereo not drawn),.,0.2,.,.,.
Cc1cccc(C)c1NC(=O)c1ccc(-c2ccc(Cl)cc2Cl)o1,-1.1,4.8,-7.6,-39.7,.
Cc1ccc(/C=N/NC(=O)CCCOc2ccc(Cl)cc2Cl)cc1,-0.45,12.3*,4.5,-39.0,1.0
COc1cc(OC)cc(-c2nnc(SCc3cccc(C(=O)O)c3)o2)c1,0.37,14.0*,-7.8,-16.7,2.5
COc1cccc(CSc2nc3cc4c(cc3cc2C)OCCO4)c1,-0.41,18.0*,-3.4,-35.3,2.6
Cn1c(=O)c(/C=C/c2ccc(F)cc2)nc2ccccc21,.,14.3*,.,.,4.6
Cc1nn(C)c(C)c1C1Nc2ccccc2C(=O)N1O (stereo not drawn),0.61,-0.6,.,-19.5,.
COc1ccc(C(Cl)=C(c2ccc(OC)cc2)c2ccc(OC)cc2)cc1,1.08,13.2*,9.6,-37.5,5.7
O=C(CCOc1ccccc1)Nc1cccc(S(=O)(=O)Nc2ccccc2Cl)c1,-0.7,17.6*,6.1,-4.5,1.5
O=C(c1ccccc1Cl)N(Cc1ccc(Br)cc1)N1C(=O)CCC1=O,.,1.2,.,.,.
CCN(Cc1ccccc1)c1ccc(/C=C(\C#N)c2ccccn2)cc1,-0.03,17.0*,4.6,-47.2,10.0
O=[N+]([O-])c1c(NCCCO)cc(SCc2ccco2)c2nonc12,0.26,1.9,2.9,-60.6,.
CCc1nn(-c2ccccc2)c(=S)c2ccccc12,.,1.8,.,.,.
Cc1cc(C)cc(NC(=S)N2CCC(N(C)CC3CCCO3)CC2)c1 (stereo not drawn),.,1.0,.,.,.
COC(=O)c1cc(=O)n(Cc2ccc(F)cc2)c(=NCc2ccc(F)cc2)s1,.,13.6*,.,.,2.6
COC(=O)CCSc1cc([N+](=O)[O-])cc2c1c(C1OCCO1)nn2-c1ccccc1,-0.83,13.6*,12.1,-44.7,2.3
CCCc1ccc(/C=C2\C(=O)c3ccccc3C(O)=C2C(=O)OCC)cc1,-1.61,11.5*,10.2,-43.4,3.6
Cc1ccccc1N1C(=O)CC1(C#N)c1ccc(OCc2ccccc2)cc1 (stereo not drawn),-0.6,11.5*,3.7,-24.9,3.7
Cn1nnnc1SCC(=O)N(C1CCCCC1)C1CCS(=O)(=O)C1 (stereo not drawn),.,0.3,.,.,.
CCCn1c(=O)c(C(=O)Nc2ccccc2C(=O)OCC)c(O)c2ccccc21,0.09,15.6*,13.0,-24.7,2.6
COc1ccc(NC(C)=O)cc1S(=O)(=O)Nc1ccc2c(c1)OCCO2,.,0.7,.,.,.
Cn1c(N=Nc2ccc(N3CCOCC3)cc2)[n+](C)c2ccccc21,.,13.2*,.,.,16.4
Cc1cccc(COCC(Cc2ccccc2)N2CCN(C(=O)c3ccc(C(F)(F)F)cc3)CCC2=O)c1 (stereo not drawn),-0.48,13.3*,13.1,-10.2,1.3
O=C(COc1ccc2c(c1)C(=O)CC1(CCCCC1)O2)NCc1ccccc1,-0.25,11.7*,-1.3,-9.6,2.0
Cc1cc(NC(=O)NC2CC(=O)N(c3ccc4c(c3)OCCO4)C2)no1 (stereo not drawn),.,1.6,.,.,.
O=C(CN1CCN(Cc2ccc(F)cc2)C1=O)NC1CCCC1,.,1.5,.,.,.
Cc1cc2c(C)ccc(C)c2nc1SCC(=O)c1cccs1,-0.96,13.5*,-12.9,-41.9,1.5
CCCn1c2c(c(O)c(C(=O)Nc3ccccc3)c1=O)CCCC2,0.35,11.5*,-8.6,-10.7,7.4
CCOC(=O)C(=NCCCN(C)C)NNc1cc(C(F)(F)F)ccc1Cl,.,-0.4,.,.,.
